Data set [1] in a line: folding enthalpy; higher = less favourable; fluorescence melt of hairpins on a sequencing array, two-state fit. Conditions: sodium 0.088 M. The essentials:
(§1)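 Cy3 signals were normalised both to pre-quench Cy3 and to control constructs. They came from library hairpins carrying annealed Cy3 and quencher oligos on a sequenced MiSeq flow cell, imaged in 50 mM Na-HEPES pH 8.0, 25 mM NaCl, in 2.5 °C steps up to 60 °C. Bootstrapped two-state fits gave melting temperature and folding enthalpy, and four replicates were combined by inverse variance. Fitted temperatures were then raised by 9.35 °C to match UV melts.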

Data set [2] is described as follows: melting temperature; fluorescence melt of hairpins on a sequencing array, two-state fit, raised by 9.35 °C to match UV melts. The note with it: sodium 0.088 M. The essentials: as §1

For GGCTTACGAAAGTAGCC (((.(((....)))))), the folding enthalpy in data set [1] is -34.1 kcal/mol. Moreover, in data set [2], the Tm was 55.5 °C.

For the sequence GGCTTACGAAAGTATGCC (((.(((....))).))), in data set [1], the folding enthalpy is -45.2 kcal/mol. The Tm in data set [2] was 56.8 °C.

Regarding GGCTTCGAAAGAAACGCC ((((((....)))..))), the folding enthalpy in data set [1] is -26.1 kcal/mol. For the same sequence, the Tm in data set [2] was found to be 43.8 °C.

For GGCTTCGAAAGAACGCC ((((((....))).))), the folding enthalpy in data set [1] is -22.7 kcal/mol. Also, the Tm in data set [2] amounted to 50.9 °C.

As for GGCTTCGAAAGAAGGCC ((((((....))).))), the folding enthalpy in data set [1] was -26.8 kcal/mol. In data set [2], the Tm stood at 57.9 °C.

Turning to GGCTTCGGAAACAAAGCC (((((.(....).))))), the folding enthalpy in data set [1] was -28.3 kcal/mol. Moreover, in data set [2], the Tm is 44.2 °C.

As for GGCTTCGGAAACGAGGCC (((.(((....))).))), the folding enthalpy in data set [1] is -46.7 kcal/mol. The Tm in data set [2] stood at 58.8 °C.

Regarding GGCTTGGGAAACCGAGTC (.((.((....)).)).), in data set [1], the folding enthalpy was -27.4 kcal/mol. For the same sequence, the Tm in data set [2] was found to be 41.5 °C.

On to GGCTTGGGAAACTAGGCC (((.(.(....).).))), for which the folding enthalpy in data set [1] is -28.4 kcal/mol. Also, the Tm in data set [2] was 39.4 °C.

For the sequence GGCTTTACGAAAGTAGCC (((..(((....)))))), the folding enthalpy in data set [1] was -27.7 kcal/mol. In data set [2], the Tm was 45.5 °C.

Take GGCTTTGCGAAAGCAGCC (((..(((....)))))): the folding enthalpy in data set [1] is -17.2 kcal/mol. Further, the Tm in data set [2] came to 52.1 °C.

Turning to GGCTTTGGAAACAAAGCC (((((((....))))))), the folding enthalpy in data set [1] was -34.1 kcal/mol. Moreover, the Tm in data set [2] is 68.3 °C.

As for GGCTTTGGAAACAGAGCC ((((.((....)).)))), the folding enthalpy in data set [1] is -35.3 kcal/mol. In addition, in data set [2], the Tm worked out at 50.6 °C.

On to GGGAAAGGAAACTTTCTC (.(((((....))))).), for which the folding enthalpy in data set [1] was -20.4 kcal/mol. Moreover, the Tm in data set [2] amounted to 38.4 °C.

On to GGGAAAGGAAACTTTTCC ((.((((....)))).)), for which the folding enthalpy in data set [1] was -27 kcal/mol. The Tm in data set [2] turned out to be 40.6 °C.

Regarding GGGAACGAAAGTTCCCCC ((((((....)))..))), the folding enthalpy in data set [1] was -9.06 kcal/mol. Further, in data set [2], the Tm is 68.4 °C.

Turning to GGGAACGAAAGTTGACCC ((((((....)))..))), the folding enthalpy in data set [1] was -20.9 kcal/mol. In data set [2], the Tm came to 37.8 °C.

As for GGGAACGAAAGTTGCCC ((((((....))).))), the folding enthalpy in data set [1] was -28.6 kcal/mol. For the same sequence, the Tm in data set [2] came out at 53 °C.

Regarding GGGAACGAAAGTTGGCCC ((((((....)))..))), the folding enthalpy in data set [1] was -14.7 kcal/mol. Further, the Tm in data set [2] worked out at 32 °C.

On to GGGAACGAAAGTTGTCCC ((((((....)))..))), for which the folding enthalpy in data set [1] is -18.1 kcal/mol. In addition, the Tm in data set [2] worked out at 36.4 °C.

On to GGGAACGAAAGTTTACCC ((((((....)))..))), for which the folding enthalpy in data set [1] is -21.1 kcal/mol. The Tm in data set [2] was determined as 34.1 °C.

As for GGGAACGGAAACGTTCTC (.(((((....))))).), the folding enthalpy in data set [1] is -18.2 kcal/mol. Also, the Tm in data set [2] was 52.9 °C.

Take GGGAAGACGAAAGTCCCC (((..(((....)))))): the folding enthalpy in data set [1] is -19.1 kcal/mol. In addition, the Tm in data set [2] stood at 45.3 °C.

Turning to GGGAAGCGAAAGCTACCC (((.(((....))).))), the folding enthalpy in data set [1] was -30.7 kcal/mol. The Tm in data set [2] worked out at 59.3 °C.

On to GGGAAGCGAAAGCTCCC (((.(((....)))))), for which, in data set [1], the folding enthalpy was -38.7 kcal/mol. For the same sequence, in data set [2], the Tm was found to be 59.7 °C.

GGGAAGGAAACTTCCC ((((((....)))))): the folding enthalpy in data set [1] is -31.8 kcal/mol. The Tm in data set [2] came out at 58.1 °C.

Regarding GGGAATGGAAACATTCTC (.(((((....))))).), the folding enthalpy in data set [1] is -24.2 kcal/mol. In addition, the Tm in data set [2] was 44.9 °C.

In the case of GGGAATGGAAACGTTTCC ((.((.(....).)).)), in data set [1], the folding enthalpy is -15.3 kcal/mol. Moreover, the Tm in data set [2] was found to be 34.3 °C.

Take GGGACAACGAAAGTTCCC (((..(((....)))))): in data set [1], the folding enthalpy is -22.4 kcal/mol. Moreover, the Tm in data set [2] turned out to be 39.4 °C.

GGGACACGAAAGTGCCC (((.(((....)))))): the folding enthalpy in data set [1] is -24.1 kcal/mol. For the same sequence, the Tm in data set [2] came to 60.9 °C.

Turning to GGGACAGAAATGTCCC ((((((....)))))), in data set [1], the folding enthalpy is -29.3 kcal/mol. The Tm in data set [2] was determined as 64.1 °C.

On to GGGACCGAAAGGTATCCC ((((((....)))..))), for which the folding enthalpy in data set [1] was -18.1 kcal/mol. In addition, the Tm in data set [2] came to 47.7 °C.

On to GGGACCGAAAGGTGCCC ((((((....))).))), for which the folding enthalpy in data set [1] was -17.7 kcal/mol. Moreover, in data set [2], the Tm was found to be 61 °C.

As for GGGACCGAAAGGTGGCCC ((((((....)))..))), in data set [1], the folding enthalpy was -19 kcal/mol. Besides, in data set [2], the Tm stood at 45.5 °C.

Regarding GGGACCGAAAGGTTCCC ((((((....))).))), the folding enthalpy in data set [1] was -26.7 kcal/mol. For the same sequence, the Tm in data set [2] stood at 60.4 °C.

GGGACGCCGAAAGGCCCC (((..(((....)))))): the folding enthalpy in data set [1] is -13.7 kcal/mol. The Tm in data set [2] was determined as 45.4 °C.

As for GGGACGGGAAACCGTCTC (.(((((....))))).), the folding enthalpy in data set [1] is -20.2 kcal/mol. For the same sequence, in data set [2], the Tm amounted to 56.5 °C.

(Values after the array DNA melting data of Ke et al. (doi:10.1101/2024.01.08.574731).)
